In ChEMBL document CHEMBL2176935, “Discovery and lead optimization of a novel series of CC chemokine receptor 1 (CCR1)-selective piperidine antagonists via parallel synthesis” (J Med Chem, 2012):
Values after ≈ are worked out from the molar mass of the structure shown.

Assays:
[1] = Oral bioavailability life in mouse at 5.2 mg/kg; assay type: ADME, organism-based; settings: in vivo
[2] = Half life in mouse at 5.2 mg/kg, po; assay type: ADME, organism-based; parameters: dose 5.2 mg/kg, route oral; settings: in vivo
[3] = AUC in mouse at 5.2 mg/kg, po; assay type: ADME, organism-based; parameters: dose 5.2 mg/kg, route oral; settings: plasma
[4] = Cmax in mouse at 5.2 mg/kg, po; assay type: ADME, organism-based; parameters: dose 5.2 mg/kg, route oral; settings: in vivo
[5] = Half life in mouse at 2.5 mg/kg, iv; assay type: ADME, organism-based; parameters: dose 2.5 mg/kg, route intravenous; settings: in vivo
[6] = AUC in mouse at 2.5 mg/kg, iv; assay type: ADME, organism-based; parameters: dose 2.5 mg/kg, route intravenous; settings: plasma
[7] = Volume of distribution at steady state in mouse at 2.5 mg/kg, iv; assay type: ADME, organism-based; parameters: dose 2.5 mg/kg, route intravenous; settings: in vivo, read-out: Vdss
[8] = Clearance in mouse at 2.5 mg/kg, iv; assay type: ADME, organism-based; parameters: dose 2.5 mg/kg, route intravenous; settings: in vivo
[9] = Thermodynamic solubility in pH 6.5 potassium phosphate buffer by HPLC method; assay type: physicochemical; settings: read-out: Therm_solubility
Procedure, shortened: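 Thermodynamic equilibrium solubility. Compound standard dissolved in methanol, with DMSO added if needed, and mixed 1:1 with 50 mM potassium phosphate pH 6.5. Vortexed, sonicated 30 s, shaken 15−24 h at room temperature, centrifuged. Quantified by HPLC-UV at 210 or 254 nm against a calibration curve.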

[10] = target: Voltage-gated inwardly rectifying potassium channel KCNH2 (Homo sapiens, UniProt Q12809); test: Inhibition of human ERG expressed in HEK293 cells assessed as reduction in peak tail current by whole cell patch clamp assay; assay type: cell-based
Procedure, shortened: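 Whole-cell patch clamp on HEK-293 cells stably expressing the hERG α subunit. Inhibition measured on peak tail current. Aqueous buffer at pH 7.4, room temperature, no protein present.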

Cytochrome P450 2D6 = Cytochrome P450 2D6 (Homo sapiens, UniProt P10635); test: Inhibition of recombinant CYP2D6 expressed in baculovirus-infected insect cells using fluorogeinc substrate; assay type: ADME
Procedure, shortened: (§1)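 Recombinant CYP Supersomes premixed with fluorogenic substrate in potassium phosphate buffer and prewarmed 30 min at 37 °C with test substance. Reaction started with NADPH-regenerating system, incubated at 37 °C, then quenched with 80% acetonitrile/20% 0.5 M TRIS-base.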

Cytochrome P450 2C19 = Cytochrome P450 2C19 (Homo sapiens, UniProt P33261); test: Inhibition of recombinant CYP2C19 expressed in baculovirus-infected insect cells using fluorogeinc substrate; assay type: ADME; procedure, shortened: as §1
Cytochrome P450 2C9 = Cytochrome P450 2C9 (Homo sapiens, UniProt P11712); test: Inhibition of recombinant CYP2C9 expressed in baculovirus-infected insect cells using fluorogeinc substrate; assay type: ADME; procedure, shortened: as §1
Cytochrome P450 3A4 = Cytochrome P450 3A4 (Homo sapiens, UniProt P08684); test: Inhibition of recombinant CYP3A4 expressed in baculovirus-infected insect cells using fluorogeinc substrate; assay type: ADME; procedure, shortened: as §1
[11] = target: T1, C-C chemokine receptor type 1 (Rattus norvegicus, UniProt A6I4C9); test: Displacement of [125I]MIP-1alpha from CCR1 in rat thioglycolate-elicited peritoneal cells incubated for 60 mins
T1 sequence (A6I4C9 whole entry): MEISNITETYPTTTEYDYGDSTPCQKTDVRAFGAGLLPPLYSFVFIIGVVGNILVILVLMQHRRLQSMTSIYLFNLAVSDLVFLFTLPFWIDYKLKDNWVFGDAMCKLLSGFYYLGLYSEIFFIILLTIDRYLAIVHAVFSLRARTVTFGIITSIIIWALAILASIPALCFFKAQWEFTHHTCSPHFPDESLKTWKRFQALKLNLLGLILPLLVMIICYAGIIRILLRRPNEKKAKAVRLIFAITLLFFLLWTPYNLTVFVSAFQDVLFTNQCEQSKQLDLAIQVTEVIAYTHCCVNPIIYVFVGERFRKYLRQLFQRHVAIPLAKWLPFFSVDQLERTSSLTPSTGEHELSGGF
Procedure, shortened: (§2)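 Cross-species binding using human 125I-MIP-1α at 0.08 nM final. Nonspecific binding measured with excess unlabeled ligand. Incubated 60 min at room temperature, washed, air-dried, filters gamma-counted. Cells were the mouse WEHI 274.1 line, rat thioglycollate-elicited peritoneal cells, and rabbit peripheral blood mononuclear cells.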

Chemokine receptor = target: T2, Chemokine receptor (Oryctolagus cuniculus, UniProt Q9MYJ9); test: Displacement of [125I]MIP-1alpha from CCR1 in rabbit PBMCs incubated for 60 mins; procedure, shortened: as §2
T2 sequence (Q9MYJ9 whole entry): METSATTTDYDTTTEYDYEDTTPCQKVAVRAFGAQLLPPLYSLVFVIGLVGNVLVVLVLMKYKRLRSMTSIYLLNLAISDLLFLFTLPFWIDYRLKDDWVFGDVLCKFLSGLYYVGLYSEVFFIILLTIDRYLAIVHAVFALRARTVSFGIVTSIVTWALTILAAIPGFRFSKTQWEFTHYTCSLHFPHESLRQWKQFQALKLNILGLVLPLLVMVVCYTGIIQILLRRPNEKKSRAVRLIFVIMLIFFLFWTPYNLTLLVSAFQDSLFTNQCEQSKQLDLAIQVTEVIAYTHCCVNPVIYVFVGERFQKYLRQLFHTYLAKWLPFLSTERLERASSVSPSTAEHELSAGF

[12] = target: T3, C-C chemokine receptor type 1 (Mus musculus, UniProt P51675); test: Displacement of [125I]MIP-1alpha from CCR1 in mouse WEHI 274.1 cells incubated for 60 mins; assay type: cell-based; procedure, shortened: as §2
T3 sequence (P51675 whole entry): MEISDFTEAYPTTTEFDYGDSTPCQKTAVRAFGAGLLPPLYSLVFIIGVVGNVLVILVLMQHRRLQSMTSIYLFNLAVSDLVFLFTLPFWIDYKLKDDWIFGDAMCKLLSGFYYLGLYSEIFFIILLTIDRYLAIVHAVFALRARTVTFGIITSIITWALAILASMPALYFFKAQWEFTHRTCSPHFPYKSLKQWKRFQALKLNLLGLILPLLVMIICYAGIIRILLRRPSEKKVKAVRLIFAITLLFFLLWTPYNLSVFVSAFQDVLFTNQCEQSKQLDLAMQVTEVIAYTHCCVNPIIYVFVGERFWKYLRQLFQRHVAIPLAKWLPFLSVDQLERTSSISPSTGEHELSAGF

Liver microsomes [13] = test: Stability in rat liver microsomes assessed as compound remaining; assay type: ADME, Microsome
Liver microsomes [14] = test: Stability in human liver microsomes assessed as compound remaining; assay type: ADME, Microsome
Liver = test: Stability in mouse liver microsomes assessed as compound remaining; assay type: ADME, Microsome
[15] = target: C-C chemokine receptor type 5 (Homo sapiens, UniProt P51681); test: Displacement of [125I]MIP-1beta from human CCR5 expressed in HT1080 cells by scintillation counting; assay type: cell-based, HT-1080
Procedure, shortened: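 SPA using membranes from HT1080 cells stably expressing RAGE-activated human CCR5, 10 μg protein per well, with PVT-WGA-PS beads. Compound 11-point 3-fold dilutions, 40 μM to 0.7 nM final. 125I-MIP-1β at 0.1 nM final. Incubated 4 h at room temperature, read on TopCount.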

[16] = target: C-C chemokine receptor type 3 (Homo sapiens, UniProt P51677); test: Displacement of [125I]eotaxin from human CCR3 expressed in CHO CCR3/2 chimeric cells by scintillation counting; assay type: cell-based
Procedure, shortened: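 Compound 11-point 3-fold dilutions, 40 μM to 0.7 nM final. 125I-Eotaxin at 0.2 nM final. Incubated 3 h at room temperature; nonspecific binding set with 100 nM eotaxin. Duplicates.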

[17] = target: C-C chemokine receptor type 2 (Homo sapiens, UniProt P41597); test: Displacement of [125I]MCP1 from CCR2 in human THP1 cells; assay type: cell-based, THP-1
[18] = target: T4, C-C chemokine receptor type 1 (Homo sapiens, UniProt P32246); test: Antagonist activity at CCR1 in human THP1 cells assessed as inhibition of CK-8beta-induced calcium flux by FLIPR; assay type: functional, cell-based, THP-1
T4 sequence (P32246 whole entry): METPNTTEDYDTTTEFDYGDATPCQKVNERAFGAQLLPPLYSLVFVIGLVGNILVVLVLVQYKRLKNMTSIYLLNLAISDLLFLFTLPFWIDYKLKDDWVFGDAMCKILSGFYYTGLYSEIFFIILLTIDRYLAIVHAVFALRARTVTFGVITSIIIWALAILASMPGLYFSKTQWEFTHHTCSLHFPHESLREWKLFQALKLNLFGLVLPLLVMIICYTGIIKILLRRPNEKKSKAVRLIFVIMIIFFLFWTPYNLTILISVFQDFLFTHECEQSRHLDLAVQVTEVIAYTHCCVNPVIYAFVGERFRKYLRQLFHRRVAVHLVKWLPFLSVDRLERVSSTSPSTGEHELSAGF

[19] = target: T4, C-C chemokine receptor type 1; test: Antagonist activity at CCR1 in human THP1 cells assessed as inhibition of MIP-1alpha-induced calcium flux by FLIPR; assay type: functional, cell-based, THP-1
Procedure, shortened: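 THP-1 cells loaded with fluo-3 AM and resuspended in assay buffer containing probenecid. Calcium flux was followed on FLIPR after adding MIP-1α at 20 nM. Compound effect was taken as the change in base-to-peak excursion relative to control. Run in duplicate.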

[20] = target: T4, C-C chemokine receptor type 1; test: Displacement of [125I]MIP-1alpha from CCR1 in human THP1 cells; assay type: cell-based, THP-1
Procedure, shortened: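 THP-1 cells, 1 × 105, mixed with WGA PS SPA beads in RPMI 1640 (no phenol red) with 50 mM HEPES, 5 mM MgCl2, 1 mM CaCl2, 0.1% BSA. Compound in 3-fold dilutions, 8 μM to 140 pM final. [125I]-MIP-1α at 0.1 nM final. Incubated 12 h at room temperature, imaged by LEADseeker. Duplicates; IC50 from four-parameter logistic fit after nonspecific correction.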

Sequence of Cytochrome P450 3A4 (P08684 whole entry): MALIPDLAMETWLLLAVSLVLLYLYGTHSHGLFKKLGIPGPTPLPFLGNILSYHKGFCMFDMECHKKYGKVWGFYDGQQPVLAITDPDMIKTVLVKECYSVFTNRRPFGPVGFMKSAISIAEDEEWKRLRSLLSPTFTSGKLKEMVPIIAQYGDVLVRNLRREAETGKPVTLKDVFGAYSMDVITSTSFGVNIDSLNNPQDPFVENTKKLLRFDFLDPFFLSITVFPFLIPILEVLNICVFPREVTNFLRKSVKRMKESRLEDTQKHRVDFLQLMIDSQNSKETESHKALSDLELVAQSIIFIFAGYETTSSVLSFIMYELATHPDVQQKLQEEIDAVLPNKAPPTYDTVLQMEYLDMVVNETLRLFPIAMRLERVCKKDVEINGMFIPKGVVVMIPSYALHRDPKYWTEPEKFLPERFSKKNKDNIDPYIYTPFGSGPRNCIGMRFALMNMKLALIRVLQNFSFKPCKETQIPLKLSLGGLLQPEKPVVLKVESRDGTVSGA
Sequence of C-C chemokine receptor type 5 (P51681 whole entry): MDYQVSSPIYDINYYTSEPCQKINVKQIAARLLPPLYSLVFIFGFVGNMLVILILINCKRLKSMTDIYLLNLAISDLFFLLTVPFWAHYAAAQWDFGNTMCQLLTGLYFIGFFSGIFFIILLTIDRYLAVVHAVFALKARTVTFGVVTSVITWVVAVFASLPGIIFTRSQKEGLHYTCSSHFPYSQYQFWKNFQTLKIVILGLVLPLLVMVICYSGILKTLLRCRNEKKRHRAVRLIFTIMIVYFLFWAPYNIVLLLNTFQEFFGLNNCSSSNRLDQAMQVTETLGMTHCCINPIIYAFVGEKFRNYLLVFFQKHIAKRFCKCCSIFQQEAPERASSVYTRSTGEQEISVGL
Sequence of Cytochrome P450 2C9 (P11712 whole entry): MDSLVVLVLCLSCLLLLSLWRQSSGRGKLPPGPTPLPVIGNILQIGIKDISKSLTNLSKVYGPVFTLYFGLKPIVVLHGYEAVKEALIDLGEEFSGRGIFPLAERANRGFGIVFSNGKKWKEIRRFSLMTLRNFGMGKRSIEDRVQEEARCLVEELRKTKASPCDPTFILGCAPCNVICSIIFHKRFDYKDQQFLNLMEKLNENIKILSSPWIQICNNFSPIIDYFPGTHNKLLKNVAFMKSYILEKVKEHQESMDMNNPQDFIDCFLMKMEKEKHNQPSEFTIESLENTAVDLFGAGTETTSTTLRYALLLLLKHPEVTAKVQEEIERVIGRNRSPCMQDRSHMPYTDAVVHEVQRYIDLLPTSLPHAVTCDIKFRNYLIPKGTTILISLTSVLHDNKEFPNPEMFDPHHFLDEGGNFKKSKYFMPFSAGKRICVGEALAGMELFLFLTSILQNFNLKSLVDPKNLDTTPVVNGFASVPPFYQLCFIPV
Sequence of Cytochrome P450 2C19 (P33261 whole entry): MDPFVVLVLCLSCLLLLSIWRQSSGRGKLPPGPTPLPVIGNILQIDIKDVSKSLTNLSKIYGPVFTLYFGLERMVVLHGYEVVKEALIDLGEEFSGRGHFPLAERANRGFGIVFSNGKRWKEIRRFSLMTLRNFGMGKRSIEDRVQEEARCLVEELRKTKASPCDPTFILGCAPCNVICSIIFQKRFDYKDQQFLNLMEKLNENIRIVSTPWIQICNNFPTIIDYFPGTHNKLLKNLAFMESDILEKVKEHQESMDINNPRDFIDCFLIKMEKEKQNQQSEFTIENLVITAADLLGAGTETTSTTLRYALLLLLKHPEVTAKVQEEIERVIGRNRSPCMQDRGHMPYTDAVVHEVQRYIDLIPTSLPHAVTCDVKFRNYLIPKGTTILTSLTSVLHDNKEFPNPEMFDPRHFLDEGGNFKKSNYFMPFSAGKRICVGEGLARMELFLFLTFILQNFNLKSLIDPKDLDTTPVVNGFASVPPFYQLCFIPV
Sequence of Cytochrome P450 2D6 (P10635 whole entry): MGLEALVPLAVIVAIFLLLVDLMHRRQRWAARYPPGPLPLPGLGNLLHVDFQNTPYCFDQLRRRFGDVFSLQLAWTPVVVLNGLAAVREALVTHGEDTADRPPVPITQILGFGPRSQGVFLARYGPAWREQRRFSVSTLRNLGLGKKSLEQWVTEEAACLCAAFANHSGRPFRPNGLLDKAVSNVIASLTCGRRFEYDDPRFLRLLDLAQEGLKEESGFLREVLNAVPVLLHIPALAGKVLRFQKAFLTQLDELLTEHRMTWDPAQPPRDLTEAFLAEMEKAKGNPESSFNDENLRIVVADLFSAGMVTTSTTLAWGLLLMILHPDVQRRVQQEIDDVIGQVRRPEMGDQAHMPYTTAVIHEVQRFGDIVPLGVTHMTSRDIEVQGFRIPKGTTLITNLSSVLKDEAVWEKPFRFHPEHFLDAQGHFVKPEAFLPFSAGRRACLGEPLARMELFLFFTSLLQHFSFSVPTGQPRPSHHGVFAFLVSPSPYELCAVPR
Sequence of Voltage-gated inwardly rectifying potassium channel KCNH2 (Q12809 whole entry): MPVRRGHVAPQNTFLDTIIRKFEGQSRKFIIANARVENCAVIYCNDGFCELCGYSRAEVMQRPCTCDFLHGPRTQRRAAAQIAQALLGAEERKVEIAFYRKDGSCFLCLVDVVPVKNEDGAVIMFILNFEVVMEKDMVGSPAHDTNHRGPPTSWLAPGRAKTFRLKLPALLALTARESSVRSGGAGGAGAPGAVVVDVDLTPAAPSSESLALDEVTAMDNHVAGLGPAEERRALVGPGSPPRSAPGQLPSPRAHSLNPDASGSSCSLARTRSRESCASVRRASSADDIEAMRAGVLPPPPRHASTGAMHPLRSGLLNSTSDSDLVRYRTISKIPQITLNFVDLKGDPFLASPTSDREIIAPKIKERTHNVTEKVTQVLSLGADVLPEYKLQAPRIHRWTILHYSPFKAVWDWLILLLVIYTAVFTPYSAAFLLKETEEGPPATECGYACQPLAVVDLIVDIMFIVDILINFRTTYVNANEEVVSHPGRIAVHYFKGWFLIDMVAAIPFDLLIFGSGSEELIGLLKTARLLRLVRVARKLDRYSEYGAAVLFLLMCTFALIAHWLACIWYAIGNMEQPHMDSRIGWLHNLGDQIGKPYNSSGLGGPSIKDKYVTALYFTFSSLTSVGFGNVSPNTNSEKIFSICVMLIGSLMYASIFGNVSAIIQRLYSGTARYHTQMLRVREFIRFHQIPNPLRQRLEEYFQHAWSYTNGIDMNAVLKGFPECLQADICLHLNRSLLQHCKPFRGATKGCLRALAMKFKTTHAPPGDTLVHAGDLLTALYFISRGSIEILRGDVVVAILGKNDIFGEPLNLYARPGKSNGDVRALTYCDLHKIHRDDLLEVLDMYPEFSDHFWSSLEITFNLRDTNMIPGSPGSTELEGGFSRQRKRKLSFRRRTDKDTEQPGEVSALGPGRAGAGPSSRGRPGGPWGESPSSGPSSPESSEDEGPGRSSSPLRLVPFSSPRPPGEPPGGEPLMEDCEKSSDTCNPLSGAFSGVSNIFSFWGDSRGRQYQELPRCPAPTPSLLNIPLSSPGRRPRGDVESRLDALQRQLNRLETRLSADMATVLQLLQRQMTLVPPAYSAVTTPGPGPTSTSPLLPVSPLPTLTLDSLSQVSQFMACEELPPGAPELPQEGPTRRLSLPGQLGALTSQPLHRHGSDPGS
Sequence of C-C chemokine receptor type 2 (P41597 whole entry): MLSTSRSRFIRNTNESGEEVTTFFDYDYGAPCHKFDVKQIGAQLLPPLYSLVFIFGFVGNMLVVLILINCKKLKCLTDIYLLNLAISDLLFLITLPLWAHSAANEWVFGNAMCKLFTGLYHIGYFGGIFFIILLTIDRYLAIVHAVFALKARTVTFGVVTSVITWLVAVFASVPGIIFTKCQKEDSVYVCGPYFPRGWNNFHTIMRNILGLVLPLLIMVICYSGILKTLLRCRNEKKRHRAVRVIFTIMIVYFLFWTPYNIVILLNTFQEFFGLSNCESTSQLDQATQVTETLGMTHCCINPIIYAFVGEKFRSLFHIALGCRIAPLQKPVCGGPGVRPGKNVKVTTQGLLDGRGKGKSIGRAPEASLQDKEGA
Sequence of C-C chemokine receptor type 3 (P51677 whole entry, looked up): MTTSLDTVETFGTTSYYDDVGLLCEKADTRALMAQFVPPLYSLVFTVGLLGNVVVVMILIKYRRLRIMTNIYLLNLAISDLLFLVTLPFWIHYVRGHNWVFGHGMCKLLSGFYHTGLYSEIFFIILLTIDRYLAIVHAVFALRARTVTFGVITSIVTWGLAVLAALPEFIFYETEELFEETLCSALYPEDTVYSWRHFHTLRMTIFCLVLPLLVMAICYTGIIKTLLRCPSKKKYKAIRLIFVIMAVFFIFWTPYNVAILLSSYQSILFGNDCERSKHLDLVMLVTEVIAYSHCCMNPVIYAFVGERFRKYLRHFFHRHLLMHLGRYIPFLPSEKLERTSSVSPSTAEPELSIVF

CC(C)[C@@H](NC(=O)c1ccccc1)C(=O)N1CCC(c2ccc(Cl)cc2)CC1
bioavailability [1]: 52%
half-life [2]: 5.2 h
AUC [3]: 6.6 µM·h
Cmax [4]: 3.1 µM
half-life [5]: 6.9 h
AUC [6]: 5.9 µM·h
Vd [7]: 4.8 L/kg
clearance [8]: 12.5 mL/min/kg
solubility thermodynamic [9]: 1 µg/mL (≈ 2.51 µM)
IC50 [10]: 7 µM
IC50 (Cytochrome P450 2D6): > 40 µM
IC50 (Cytochrome P450 2C19): > 40 µM
IC50 (Cytochrome P450 2C9): > 40 µM
IC50 (Cytochrome P450 3A4): > 40 µM
IC50 [11]: > 30 µM
IC50 (Chemokine receptor): 0.55 µM
IC50 [12]: > 25 µM
Stability (Liver microsomes [13]): 83%
Stability (Liver microsomes [14]): 100%
Stability (Liver): 73%
IC50 [15]: > 20 µM
IC50 [16]: > 30 µM
IC50 [17]: > 20 µM
IC50 [18]: 0.085 µM
IC50 [19]: 0.015 µM
IC50 [20]: 0.028 µM
